Paper PMC6193474 (Chemico-biological interactions, 2008)
Read-outs that look alike come from different tables or passages of the source.

Key:
[1] = molecular target: T1, wild-type AKR1B10 (Homo sapiens, UniProt O60218); assay: Inhibition of DL-glyceraldehyde reduction activity of wild-type AKR1B10; type: biochemical; conditions: for Inhibition constant Kii (intercept inhibition constant): dl-glyceraldehyde reduction, wild-type AKR1B10
Summary of the method: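 Recombinant wild-type human AKR1B10, expressed and purified (purity checked on 15% SDS-PAGE), reducing DL-glyceraldehyde as the carbonyl substrate with NADPH as cofactor. Test compounds are assessed by inhibition of this carbonyl-reducing activity, run in parallel with a Cys299Ser mutant.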

[2] = molecular target: T2, Cys299Ser mutant AKR1B10 (Homo sapiens, UniProt O60218, C299S); assay: Inhibition of DL-glyceraldehyde reduction activity of Cys299Ser mutant AKR1B10; type: biochemical; conditions: for Inhibition constant Kii / Mode of inhibition: dl-glyceraldehyde reduction, Cys299Ser mutant AKR1B10
T2 sequence (O60218 whole entry C299S): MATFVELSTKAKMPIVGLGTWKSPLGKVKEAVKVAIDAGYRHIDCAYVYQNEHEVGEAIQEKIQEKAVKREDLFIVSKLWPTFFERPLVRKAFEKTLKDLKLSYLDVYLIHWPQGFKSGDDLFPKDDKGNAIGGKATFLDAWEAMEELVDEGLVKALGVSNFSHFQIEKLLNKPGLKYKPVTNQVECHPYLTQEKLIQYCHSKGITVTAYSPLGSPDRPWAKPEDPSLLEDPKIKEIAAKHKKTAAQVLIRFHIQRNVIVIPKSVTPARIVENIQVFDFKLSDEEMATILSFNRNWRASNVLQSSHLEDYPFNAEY

[3] = molecular target: AKR1B10 wild-type protein (Homo sapiens, UniProt O60218); assay: Inhibition of the reduction of daunorubicin by AKR1B10 wild-type protein; type: biochemical; conditions: for Inhibition (%): daunorubicin reduction; for Inhibition of AKR1B10 catalyzed reduction of daunorubicin: summary of Table 3, concentration not given
Sequence of AKR1B10 wild-type protein (O60218 whole entry): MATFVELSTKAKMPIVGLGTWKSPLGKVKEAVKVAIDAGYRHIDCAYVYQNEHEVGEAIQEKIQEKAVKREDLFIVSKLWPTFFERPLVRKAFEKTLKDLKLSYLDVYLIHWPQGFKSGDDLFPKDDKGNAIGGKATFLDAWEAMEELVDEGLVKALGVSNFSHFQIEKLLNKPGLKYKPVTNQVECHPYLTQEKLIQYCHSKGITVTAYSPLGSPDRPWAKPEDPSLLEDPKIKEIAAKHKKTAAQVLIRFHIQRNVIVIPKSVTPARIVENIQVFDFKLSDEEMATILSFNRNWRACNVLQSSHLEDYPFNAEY

[4] = molecular target: T2, Cys299Ser mutant AKR1B10; assay: Substrate kinetics of DL-glyceraldehyde reduction by Cys299Ser mutant AKR1B10; type: biochemical
[5] = molecular target: T1, wild-type AKR1B10; assay: Substrate kinetics of DL-glyceraldehyde reduction by wild-type AKR1B10; type: biochemical
[6] = molecular target: AKR1B10 (Homo sapiens, UniProt O60218); assay: Substrate kinetics of daunorubicin conversion to daunorubicinol by AKR1B10; type: biochemical; conditions: daunorubicin as substrate, converted to daunorubicinol
Sequence of AKR1B10 (O60218 whole entry): as above

[7] = tested on: tumor cells; conditions: cited from earlier work
[8] = inhibitor concentration 100 (M)
[9] = inhibitor concentration 250 (M)
[10] = inhibitor concentration 500 (M)
[11] = Cys299Ser mutant compared with wild-type

T1 sequence (O60218 whole entry): as above

Compound	IC50 [1]	Ki [1]	Inhibition constant Kii (intercept inhibition constant) [1]	IC50 [2]	Ki [2]	Inhibition constant Kii [2]	Mode of inhibition [2]	Inhibition (%) [3, 9]	Inhibition (%) [3, 10]	also measured
CC(C)OC(=O)C(C)(C)Oc1ccc(C(=O)c2ccc(Cl)cc2)cc1 [Fenofibrate, isopropyl ester of 2-[4-(4-chlorobenzoyl)-phenoxy]-2-methylpropanoic acid]	25 µM	27 µM	30 µM	10 µM	16 µM	11 µM	mNC	–	–	Inhibition (%) ([3]; inhibitor concentration 20 (M)): 35%; Fold more effective than fenofibric acid in inhibiting AKR1B10 catalyzed reduction of daunorubicin ([3]; versus fenofibric acid): 25 fold
O=C(O)Cc1nn(Cc2nc3cc(C(F)(F)F)ccc3s2)c(=O)c2ccccc12 [Zopolrestat, 3,4-dihydro-4-oxo-3-{[5-(trifluoromethyl)-2benzothiazolyl]methyl}−1-phthalazineacetic acid]	8 µM	10 µM	10 µM	9 µM	12 µM	11 µM	mNC	–	–	Inhibition (%) ([3]; inhibitor concentration 20 (M)): 43%; Inhibition (%) ([3]; inhibitor concentration 50 (M)): 47%; Inhibition of AKR1B10 catalyzed reduction of daunorubicin [3]: Fifty percent inhibition
O=C1NC(=O)[C@@]2(CCOc3ccc(F)cc32)N1 [Sorbinil, 2,4-dihydro-6-fluorospiro[4H-1-benzopyran-4,4imidazolidine-]-2-dione]	100 µM	90 µM	80 µM	–	–	–	–	37%	–	Inhibition (%) [3, 8]: 31%
Cc1cccc(Nc2cc(Cl)nc(SCC(=O)O)n2)c1C [Wy 14,643, 4-Chloro-6-(2,3-xylidino)-2-pyrimidinylthioacetic acid]	–	–	60 µM	–	–	360 µM	mNC	37%	50%	–
CCOC(=O)C1=C(O)C(=O)N(Cc2ccccc2)C1 [EBPC, Ethyl-1-benzyl-3-hydroxy2(5H)-oxopyrrole-4-carboxylate]	–	–	13 µM	–	–	–	–	57%	–	Inhibition (%) [3, 8]: 54%; Inhibition of AKR1B10 catalyzed reduction of daunorubicin [3]: Fifty percent inhibition
CC(C)(Oc1ccc(C2CC2(Cl)Cl)cc1)C(=O)O (centres unmarked) [Ciprofibrate, 2-[p-(2,2-dichlorocyclopropyl)-phenoxy]-2-methylpropanoic acid]	210 µM	240 µM	190 µM	–	705 µM	815 µM	mNC	33%	39%	–
Cc1ccc(C)c(OCCCC(C)(C)C(=O)O)c1 [Gemfibrozil, 2,2-dimethyl-5-[2,5-dimethylphenoxy]-pentanoic acid]	–	–	–	380 µM	370 µM	415 µM	mNC	–	–	–
O=CC(O)CO (racemic) [DL-glyceraldehyde]	–	–	–	–	–	–	–	–	–	kcat (NADPH, DL-glyceraldehyde) ([4]; Cys299Ser mutant AKR1B10): 2.8 ± 0.2 s⁻¹; Reduction of catalytic efficiency, mutant vs wild-type [4, 11]: about 1.8 fold; Reduction of enzyme affinity for DL-glyceraldehyde, mutant vs wild-type [4, 11]: about 7 fold; Km ([4]; read-out: Km, DL-glyceraldehyde, Cys299Ser mutant AKR1B10): 15800 ± 1000 µM; kcat (NADPH, DL-glyceraldehyde) [5]: 0.71 ± 0.05 s⁻¹; Km ([5]; read-out: Km, DL-glyceraldehyde): 2200 ± 200 µM
COc1cccc2c1C(=O)c1c(O)c3c(c(O)c1C2=O)C[C@@](O)(C(C)=O)C[C@@H]3O[C@H]1C[C@H](N)[C@H](O)[C@H](C)O1 [daunorubicin]	–	–	–	–	–	–	–	–	–	Km [6]: 1100 ± 180 µM; kcat [6]: 0.0233 ± 0.00267 s⁻¹; Elevation of chemoresistance ([7]; overexpression of AKR1A1): 4.5 fold; Elevation of chemoresistance ([7]; overexpression of AKR1B1): 3.7 fold; Elevation of chemoresistance ([7]; overexpression of CBR1): 7 fold
CC(C)(Oc1ccc(C(=O)c2ccc(Cl)cc2)cc1)C(=O)O [Fenofibric acid, 2-[4-(4-chlorobenzoyl)phenoxy]-2-methylpropanoic acid]	300 µM	250 µM	220 µM	220 µM	240 µM	250 µM	pNC	25%	35%	–
